Assay results taken from article PMC10237622 (Structure (London, England : 1993), 2023).

Key:
[1] = tested on: CSP peptides Pep-II through Pep-IV; assay: BLI free energies of binding, peptides Pep-II through Pep-IV versus Pep-I; set-up: species or system Plasmodium falciparum; settings: Pep-II though Pep-IV after subtraction of Pep-I
Procedure, shortened: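 Free energy of binding was calculated from each experimental KD. The Pep-I value was subtracted from Pep-II through Pep-IV to isolate added binding energy from multivalent and homotypic interactions.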

[2] = tested on: CSP peptide Pep-II (1 NPNV; 1 NPNA); assay: Biolayer interferometry; type: binding, Plasmodium falciparum
Procedure, shortened: (§1)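 Streptavidin biosensors were loaded with biotinylated CSP peptide at 0.1 ug/mL in PBS + 1% BSA. Loading times were shortened per peptide (45, 30, 15, 3 s) to keep density below 0.01 nm. After a 60 s baseline, Fab (2000–2.7 nM), IgG (1000–1.3 nM) or IgM (100–0.1 nM) associated for 240–300 s, then dissociated 1200 s, at 30°C with agitation. Curves were drift-corrected against a loaded sensor in PBS and fitted globally to a 1:1 Langmuir model.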

[3] = tested on: peptides Pep-I through Pep-IV; assay: Reverse-format BLI, immobilized L9 IgG dipped into peptide; type: binding, Plasmodium falciparum; settings: IgG (5 ug/mL) immobilized on AHC biosensors to 0.1 nm, dipped into varying peptide concentrations, 30°C
[4] = biological target: CSP peptide Pep-IV (3 NPNV; 1 NPNA); assay: Biolayer interferometry; type: binding, Plasmodium falciparum
[5] = tested on: CSP peptide Pep-I (1 NPNV; 0 NPNA); assay: Biolayer interferometry; type: binding, Plasmodium falciparum; settings: IgG versus Fab
Procedure, shortened: as §1

[6] = tested on: CSP peptide Pep-III (2 NPNV; 0 NPNA); assay: Biolayer interferometry; type: binding, Plasmodium falciparum

Substance	increase in affinity, Fab/IgG/IgM context compared (in words) [1]	increase in affinity (free energy of binding ΔG minus ΔG of Pep-I) ([2]; L9 IgG, homotypic and less preferred NPNA with two L9s (Pep-II), calculated from KD) [kcal/mol]	affinity, fold higher than to Pep-I ([2]; Pep-II versus Pep-I)	affinity, reverse format (in words) [3]	decrease in KD (in words) ([4]; L9 IgG, Pep-IV versus Pep-I)	affinity (in words) ([4]; Pep-IV (3 NPNV; 1 NPNA))	on-rate, fold higher than Fab [5] [fold]	increase in affinity (free energy of binding ΔG minus ΔG of Pep-I) ([6]; L9 IgG, homotypic and preferred NPNV with two L9s (Pep-III), calculated from KD) [kcal/mol]	affinity, fold higher than to Pep-II ([6]; Pep-III versus Pep-II)
IgM: L9 IgM, produced in house	lowest in the IgM context								
L9 IgG: L9 IgG, produced in house	greatest in the IgG context	-1.1	~ 6 fold	comparable affinities to peptides Pep-I through Pep-IV	over two orders of magnitude	substantially higher affinity	25	-2.2	~ 6 fold
